Rows were chosen to be rich in hits. Some 2% of all compounds tested hit in one or more screens of this group.
Lipid droplet: inhibitors of hepatocyte lipid droplet formation, primary screen, imaging, high-throughput imaging, BODIPY stain. actives 0.4% (n = 240,000). AML12 mouse hepatocytes, oleate lipid droplets. inhibition, % at 6.5 µM;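 active = lipid droplet intensity inhibited by at least 50%, with more than 500 cells counted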
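System: AML12 hepatocytes (mouse). Probe or stimulus: oleic acid at 100 µM to induce lipid droplet formation. Times: overnight treatment with compound plus oleate. Detection: Image-based BODIPY and DAPI two-channel analysis. Evaluation: percent inhibition of filter-corrected integrated lipid droplet intensity per well.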
NTR1 agonist: agonists of human NTR1, primary screen, imaging, U2OS cells, beta-arrestin-GFP, high content; AID 493036, 2011; activation, % at 20 µM; actives 0.17% (n = 330,000); NTR1-U2OS beta-arrestin-GFP spot imaging, agonist mode;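 active = activation at or above 40% of the spot to cytoplasm intensity ratio, with at least 20 cells analyzed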
Target sequence (P30989 whole entry, looked up): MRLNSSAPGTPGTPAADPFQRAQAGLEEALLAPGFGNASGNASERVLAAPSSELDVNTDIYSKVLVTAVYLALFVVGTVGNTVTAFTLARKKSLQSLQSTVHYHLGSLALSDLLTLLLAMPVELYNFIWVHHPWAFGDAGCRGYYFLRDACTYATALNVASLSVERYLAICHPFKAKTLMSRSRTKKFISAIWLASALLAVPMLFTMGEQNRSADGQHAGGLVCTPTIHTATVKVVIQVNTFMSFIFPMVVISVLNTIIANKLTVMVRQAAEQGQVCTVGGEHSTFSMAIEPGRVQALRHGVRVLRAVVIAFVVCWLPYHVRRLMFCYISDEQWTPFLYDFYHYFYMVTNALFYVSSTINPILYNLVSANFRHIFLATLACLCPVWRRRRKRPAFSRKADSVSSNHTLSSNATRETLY
GRK2 aptamer HTS: compounds blocking aptamer binding on GRK2 – biochemical, human GRK2, bead flow cytometry, HTS, primary screen | AID 488847, 2010 | inhibition of aptamer binding, % at 10 µM | actives 0.59% (n = 330,000) | FAM-aptamer displacement from GRK2;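 active = inhibition of aptamer binding above 40%, roughly 3 SD of noise, on plates passing a quality check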;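 also: median bead fluorescence of bound FAM aptamer so fluorescent compounds give negative values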
Arr AP2 block: inhibitors of beta-arrestin/AP2 binding, primary screen, biochemical, GPCR trafficking, flow cytometry | beta-arrestin 1 C-terminal peptide binding to AP2 beta2-adaptin appendage (human) | FITC-arrestin peptide / GST-AP2 beads; AP2 beta2 appendage carries R879A mutation | inhibition, % at 10 µM | actives 0.31% (n = 340,000);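 active = inhibition above a set limit, near 3 SD of compounds lacking own fluorescence, cut at about 54% in these data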
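Test system: GST-tagged AP2 beta2-adaptin appendage (R879A) on 4 µm glutathione beads; also added: fluorescein-tagged arrestin peptide at 50 nM final; timing: 12 min plus 1 h, RT; signal: flow cytometry, FL1 (488/535 nm); read-out: percent drop in bead-associated FITC signal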
TAG inh: inhibitors of triacylglycerol accumulation, primary screen, cell-based, uHTS, fluorescence, H9c2 | inhibition, % at 12.5 µM | H9c2 cells, Nile Red lipid (TAG) fluorescence; cells loaded with 200 µM oleic acid | actives 0.66% (n = 230,000);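 active = pattern-corrected inhibition of lipid staining of at least 50% with the nuclear-stain viability signal not falling by more than 50%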
Beta2AR agonist: beta2AR agonists driving receptor internalization, primary screen, cell-based, FAP fluorogen, flow cytometry; Beta-2 adrenergic receptor (Homo sapiens), P07550; Am2.2-beta2AR cells; response, % (concentration not given with the values); actives 0.43% (n = 340,000); AID 504454, 2011;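 active = response above a set limit, near 3 SD of response in nonfluorescent compounds, cut at about 42% in these data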
TAG conf: triacylglycerol accumulation inhibitors, retest, confirmation, cell-based, single concentration, Nile Red fluorescence, H9c2; shares compounds with TAG inh; H9c2 lipid accumulation; cells loaded with 200 µM oleic acid; inhibition, % at 12.5 µM; actives 71% (n = 990); AID 651629, 2012;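 active = mean inhibition across replicates of 40% or more; inactive = mean inhibition below 40%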
A number is an active result; 0 = inactive; ? = inconclusive; - = no result shown.

SMILES	Lipid droplet	NTR1 agonist	GRK2 aptamer HTS	Arr AP2 block	TAG inh	Beta2AR agonist	TAG conf
CCOC(=O)C1CCN(C(=O)COC(=O)CN(C)S(=O)(=O)c2ccc(NC(C)=O)cc2)CC1	0	0	0	0	0	0	-
O=C(CSc1cccc2cccnc12)Nc1ccccc1F	0	0	0	0	73.0	0	0
COc1ccccc1CNC(=O)Nc1nc(C(N)CCc2ccccc2)cs1 (configuration not stated)	-	-	-	-	57.4	-	0
O=C(NC1CCN(Cc2ccccc2)CC1)c1ccc(S(=O)(=O)NCc2ccco2)cc1	0	0	0	0	0	0	-
CC(C)N1CSC(=S)N(Cc2ccccc2)C1	0	0	0	0	68.9	0	48.5
O=C(NC1CCCCC1)C(c1ccccc1)N(Cc1ccc2c(c1)OCO2)C(=O)c1cnsn1 (configuration not stated)	0	0	0	0	59.3	0	41.3
N#Cc1ccc(COC(=O)c2ccccn2)cc1	0	0	0	-	-	-	-
Cc1ccc(Cn2cc(/C=N/NC(=O)Cc3nnc(NC(=O)c4ccc(C)cc4)s3)c3ccccc32)cc1	0	0	0	0	52.4	0	128.3
COc1cccc(N=Nc2ccc(O)c3ncccc23)c1	0	0	0	0	-	0	-
COc1cc(CNC(=O)Nc2nc(C(N)Cc3ccc(Cl)cc3)cs2)cc(OC)c1OC (configuration not stated)	-	-	-	-	66.8	-	93.5
O=c1cc(-c2ccccc2)[nH]c2ccc(F)cc12	?	-	0	0	65.1	0	52.4
COc1cccc(Nc2nc(C(N)Cc3ccc(C(F)(F)F)cc3)cs2)n1 (configuration not stated)	-	-	-	-	71.5	-	0
CCCOc1cccc(C(=O)Nc2ccc3c(c2)OCCO3)c1	0	0	0	0	0	0	-
CC(O)CNc1nc2sc3c(c2c(=O)n1CCc1ccccc1)CCCCC3 (configuration not stated)	0	0	0	0	0	0	-
Cc1c(C(=O)OC2CCC(C)CC2)[nH]c2c1C(=O)CCC2 (configuration not stated)	0	0	0	0	0	0	-
COc1cc2c(cc1NC(=O)CSc1ccccn1)oc1ccccc12	-	0	0	0	-	0	-
Cc1noc(C)c1-c1ccc2ncnc(NCC3CCCCN3C)c2c1 (configuration not stated)	-	0	0	0	62.0	0	51.4
O=C(OCC(=O)N1CCN(C(=O)c2ccco2)CC1)c1ccc(Cl)cc1	-	0	0	0	0	0	-
CCOC(=O)c1nc(C)nc(Sc2n[nH]c(-c3ccc(C(C)(C)C)cc3)n2)c1C	0	0	0	0	0	0	-
Cn1nc(-c2ccc(Cl)cc2)c2cc(C(=O)NC3CC3)sc21	-	0	0	0	76.1	0	70.1
CCCCCCCNC(=O)C1(CC2CC(c3ccc(Cl)cc3)=NO2)CCN(C(=O)c2ccccc2)CC1 (configuration not stated)	0	0	0	0	0	0	-
Clc1ccc(-c2cccc3nccn23)c(Cl)c1	-	-	-	-	0	-	-
COc1cc(N(Cc2ccccc2)Cc2ccccc2)c2ncn(C(C)C)c2c1	-	0	0	0	0	0	-
CCOC(=O)c1cnc2ccc(OCC)cc2c1N1CCN(c2ccccc2)CC1	-	0	0	0	52.8	0	0

Screens: PubChem, several laboratories
